{
  "source": "paper PMC2761948",
  "about": "(Journal of medicinal chemistry, 2009)",
  "key": {"[1]": {"system": "4T1 cells", "assay": "Migration assay", "assay_type": "cell-based, mouse", "outline": "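Trypsinised 4T1 cells (5 × 10^4) in 0.2% FBS RPMI with test compound were placed in Transwell inserts (12-μm pore polycarbonate) for 30 min at 37 °C. Inserts then moved to wells with 10% FBS RPMI for 24 h. Migrated and non-migrated cells were crystal violet-stained and methanol-solubilised separately; A570 read. Background-corrected % migration normalised to vehicle; mean ± SD, n = 3.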"}, "[2]": {"system": "focal adhesion kinase (FAK)", "assay": "FAK immunostaining and Western blotting", "assay_type": "cell-based, mouse", "conditions": "1 h; for FAK degradation (Western blotting): 4T1 cells", "outline": "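4T1 cells treated for 1 h with test compound or DMSO. For focal adhesion sites, cells were fixed and immunostained with anti-FAK antibody (2.5 μM test compound, 5 μM comparator). For FAK stability, each agent was given at 5 μM and cell lysates were immunoblotted with anti-FAK monoclonal antibody.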"}, "[3]": {"system": "4T1 cells", "assay": "F-actin immunostaining", "assay_type": "cell-based, mouse", "conditions": "4-h exposure", "outline": "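Cells grown overnight on coverslips, then exposed to test compound for 4 h in 2% FBS RPMI 1640. They were fixed in 3.7% formaldehyde, permeabilised 1 h (PBS, 0.1% Triton X-100, 0.1% BSA) and stained 30 min with Alexa Fluor 488 phallotoxin, with DAPI counterstain. Confocal imaging (488/543 nm excitation); fluorescence intensity expressed as % of untreated control.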"}, "[4]": {"system": "SKBR3 breast cancer cells", "assay": "Adhesion assay, SKBR3 cells to Matrigel-coated surface", "assay_type": "cell-based, human", "conditions": "at 100 μM", "outline": "(§1)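 Wells coated with 12% (v/v) Matrigel for 1 h at 37 °C, washed with 0.1% BSA-RPMI, then blocked with 0.5% BSA-RPMI for 60 min. Cells were pretreated with test compound for 60 min at 37 °C, seeded at 2 × 10^4 per well, and left to adhere for 30 min. Adherent cells were fixed in formalin, stained with crystal violet and solubilised in 2% SDS; A570 read. Mean ± SD, n = 3.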"}, "[5]": {"system": "4T1 metastatic breast cancer cells", "assay": "Adhesion assay, 4T1 cells to Matrigel-coated surface", "assay_type": "cell-based, mouse", "conditions": "read-out: IC50, inhibition of 4T1 cell adhesion"}, "[6]": {"system": "MCF-7 breast cancer cells", "assay": "Adhesion assay, MCF-7 cells to Matrigel-coated surface", "assay_type": "cell-based, human", "conditions": "at 100 μM", "outline": "as §1"}},
  "note": "pIC50: −log10 of the molar value.",
  "data": [
    {"compound": "Cc1c(C)c2c(c(C)c1OC(=O)CCC(=O)O)CC[C@](C)(CCCC(C)CCCC(C)C)O2", "note": "(stereo partly shown) [Compound 2]", "values": [
      {"measurement": "inhibition of serum-induced 4T1 cell migration", "setting": "[1]; at 5 μM", "value": "little effect"},
      {"measurement": "FAK degradation (Western blotting)", "setting": "[2]; 5 μM", "value": "less evident or not appreciable"}
    ]},
    {"compound": "Cc1c(C)c2c(c(C)c1OC(=O)CCC(=O)O)CC[C@](C)(/C=C/CC(C)CCCC(C)C)O2", "note": "(stereo partly shown) [Compound 4, Succinic acid mono-[2-(4,8-dimethyl-non-1-enyl)-2,5,7,8-tetramethyl-chroman-6-yl] ester]", "values": [
      {"measurement": "inhibition of serum-induced 4T1 cell migration", "setting": "[1]; at 5 μM", "value": "effective in inhibiting cell migration"}
    ]},
    {"compound": "Cc1c(C)c2c(c(C)c1OCC(=O)O)CC[C@](C)(/C=C/CC(C)CCCC(C)C)O2", "note": "(stereo partly shown) [Compound 5, [2-(4,8-Dimethyl-non-1-enyl)-2,5,7,8-tetramethyl-chroman-6-yloxy]-acetic acid]", "values": [
      {"measurement": "inhibition of serum-induced 4T1 cell migration", "setting": "[1]; at 5 μM", "value": "effective in inhibiting cell migration"},
      {"measurement": "effect on actin stress fiber and lamellipodia formation", "setting": "[3]; 5 μM", "value": "rapid dissolution of stress fiber and impairment of lamellipodia formation"},
      {"measurement": "effect on focal adhesion sites (anti-FAK immunostaining)", "setting": "[2]; 2.5 μM", "value": "loss of focal adhesion sites"},
      {"measurement": "FAK degradation (Western blotting)", "setting": "[2]; 5 μM", "value": "induced FAK degradation"}
    ]},
    {"compound": "Cc1c(C)c2c(c(C)c1OCC(=O)O)CC[C@](C)(CCCC(C)CCCC(C)C)O2", "note": "(stereo partly shown) [Compound 6, [2-(4,8-Dimethyl-nonyl)-2,5,7,8-tetramethyl-chroman-6-yloxy]-acetic acid]", "values": [
      {"measurement": "inhibition of serum-induced 4T1 cell migration", "setting": "[1]; at 5 μM", "value": "effective in inhibiting cell migration"},
      {"measurement": "effect on actin stress fiber and lamellipodia formation", "setting": "[3]; 10 μM", "value": "rapid dissolution of stress fiber and impairment of lamellipodia formation"}
    ]},
    {"compound": "α-tocopheryl succinate [Compound 1, reference compound]", "values": [
      {"measurement": "suppression of SKBR3 cell adhesion", "setting": "[4]", "value": "ineffective"},
      {"measurement": "inhibition of serum-induced 4T1 cell migration", "setting": "[1]; at 50 μM", "value": "little effect"},
      {"measurement": "effect on actin stress fiber", "setting": "[3]; 50 μM", "value": "remained largely intact"},
      {"measurement": "FAK degradation (Western blotting)", "setting": "[2]; 5 μM", "value": "less evident or not appreciable"},
      {"measurement": "effect on focal adhesion sites (anti-FAK immunostaining)", "setting": "[2]; 5 μM, negative control", "value": "typical punctate pattern"},
      {"measurement": "pIC50", "setting": "[5]", "value": 5.00},
      {"measurement": "suppression of MCF-7 cell adhesion", "setting": "[6]", "value": "ineffective"}
    ]}
  ]
}
